Measurements collected from several papers.
Compare with care: the assays were run in different laboratories.
RPS6KA3 N-terminal kinase domain: Ribosomal protein S6 kinase alpha-3, N-terminal kinase domain (RPS6KA3, Homo sapiens, UniProt P51812)
RPS6KA3: Ribosomal protein S6 kinase alpha-3 (RPS6KA3, Homo sapiens, UniProt P51812)

SMILES | target | read-out | action | method | concentration | quantity | result
COc1cc(Nc2ncc(F)c(Nc3ccc4c(n3)NC(=O)C(C)(C)O4)n2)cc(OC)c1OC | RPS6KA3 N-terminal kinase domain | binding |  | competition with immobilised ligand | 10 µM | inhibition | 88%
O=c1[nH]c2ccccc2n1C1CCN(Cc2ccc(-c3[nH]c4cc5ncnc5cc4nc3-c3ccccc3)cc2)CC1 | RPS6KA3 | cell-free assay |  |  | 0.5 µM | remaining signal | 96.6%
Cn1cncc1[C@](O)(COc1ccc(C#N)cc1-c1ccc(OC(F)(F)F)cc1)c1ccc(C#N)cc1 | RPS6KA3 N-terminal kinase domain | cell-free assay |  | competition with immobilised ligand | 1 µM | remaining binding | 100%
Cn1cc(-c2cccc(N3CCc4c(sc5c4CC(C)(C)C5)C3=O)c2CO)cc(Nc2ccncn2)c1=O | RPS6KA3 | enzyme activity | inhibitor |  | 1 µM | inhibition | 1%
CC(C)(C)c1cc(C=C(C#N)C#N)cc(Br)c1O | RPS6KA3 | enzyme activity | inhibitor |  | 0.5 µM | remaining activity | 92.2%
Cc1nn(C)cc1-c1nc2c(N3CCN(Cc4ccc(Cl)cc4)CC3)c(Cl)cnc2[nH]1 | RPS6KA3 N-terminal kinase domain | binding |  | competition with immobilised ligand | 1 µM | remaining binding | 84%
Cn1cc(-c2cc(F)cc(N3CCn4c(cc5c4CCCC5)C3=O)c2CO)cc(Nc2ccc(N3CCN(C4COC4)CC3)cn2)c1=O | RPS6KA3 | enzyme activity | inhibitor |  | 0.1 µM | inhibition | 7%
Nc1ncc(-c2nc(N3CCOCC3)nc(N3CCOCC3)n2)c(C(F)F)n1 | RPS6KA3 N-terminal kinase domain | binding |  | competition with immobilised ligand | 10 µM | remaining binding | 59%
N#CC1(c2ccccn2)CCN(Cc2cc(C(=O)O)c(=O)n3ccccc23)CC1 | Ribosomal protein S6 kinase alpha-3, C-terminal kinase domain (RPS6KA3, Homo sapiens, UniProt P51812) | cell-free assay |  | competition with immobilised ligand | 1 µM | remaining binding | 100%
